Laboratory results taken from ChEMBL document CHEMBL3045950, “Design, synthesis, and analysis of the quantitative structure-activity relationships of 4-phenyl-acyl-substituted 3-(2,5-dimethylphenyl)-4-hydroxy-1-azaspiro[4.5]dec-3-ene-2,8-dione derivatives” (2012).

Key:
Format in all cases: functional
Aphis fabae [1] = test: Insecticidal activity against Aphis fabae (black bean aphid) apterous third-instar nymphae in tender soybean shoots assessed as inhibition activity at 100 mg/L after 72 hr
Method in brief: (§1)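 Test solutions were made in N,N-dimethylformamide and diluted to working concentration with distilled water containing TW-80 (0.1 mL L⁻¹). Aphids were dipped following a slightly modified FAO dip test. Assessment was made 72 h after treatment. Each treatment was run three times, and control groups were given water only. Deviation of values was 5%.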

Aphis fabae [2] = test: Insecticidal activity against Aphis fabae (black bean aphid) apterous third-instar nymphae in tender soybean shoots assessed as inhibition activity at 10 mg/L after 72 hr; method in brief: as §1
Tetranychus cinnabarinus [3] = test: Larvicidal activity against Tetranychus cinnabarinus (carmine spider mite) fifty third-instar mite larvae assessed as inhibition activity at 100 mg/L after 72 hr
Method in brief: (§2)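 Test solutions were made in N,N-dimethylformamide and diluted with distilled water containing TW-80 (0.1 mL L⁻¹). Fifty third-instar larvae were dipped in the dilution for 5 s, and excess liquid was removed. Larvae were then held in an air-conditioned room, and mortality was scored at 72 h. Tests were run in triplicate, and controls were treated with water only.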

Tetranychus cinnabarinus [4] = test: Larvicidal activity against Tetranychus cinnabarinus ( carmine spider mite ) fifty third-instar mite larvae assessed as inhibition activity at 10 mg/L after 72 hr; method in brief: as §2

Compound	inhibition at 100 µg/mL (Aphis fabae [1]) [%]	inhibition at 10 µg/mL (Aphis fabae [2]) [%]	inhibition at 100 µg/mL (Tetranychus cinnabarinus [3]) [%]	inhibition at 10 µg/mL (Tetranychus cinnabarinus [4]) [%]
Cc1ccc(C)c(C2=C(OC(=O)c3ccc(Cl)cc3)C3(CCC(=O)CC3)NC2=O)c1	68.2	10.8	42.9	9.23
Cc1ccc(C)c(CC(=O)OC2=C(c3cc(C)ccc3C)C(=O)NC23CCC(=O)CC3)c1	76.2	37.3	61.6	24.6
Cc1cc(C)c(CC(=O)OC2=C(c3cc(C)ccc3C)C(=O)NC23CCC(=O)CC3)c(C)c1	69.2	25.2	39.4	12.1
COc1ccc(CC(=O)OC2=C(c3cc(C)ccc3C)C(=O)NC23CCC(=O)CC3)cc1	92.1	87.3	80.5	24.4
Cc1ccc(C)c(C2=C(OC(=O)Cc3ccc(F)cc3)C3(CCC(=O)CC3)NC2=O)c1	93.7	69.3	49	29.9
Cc1ccc(C)c(C2=C(OC(=O)Cc3ccccc3Cl)C3(CCC(=O)CC3)NC2=O)c1	96.5	59.2	53.5	28.3
Cc1ccc(C)c(C2=C(OC(=O)Cc3cccc(Cl)c3)C3(CCC(=O)CC3)NC2=O)c1	44.6	13.6	24.7	3.23
Cc1ccc(C)c(C2=C(OC(=O)Cc3ccc(Cl)cc3)C3(CCC(=O)CC3)NC2=O)c1	89.8	47.3	58	17.8
Cc1ccc(C)c(C2=C(OC(=O)Cc3ccc(Cl)cc3Cl)C3(CCC(=O)CC3)NC2=O)c1	85.6	26.9	75.9	31.2
Cc1ccc(C)c(C2=C(OC(=O)Cc3ccc(Cl)c(Cl)c3)C3(CCC(=O)CC3)NC2=O)c1	97.3	49.3	71.7	28.9
Cc1ccc(C)c(C2=C(OC(=O)Cc3ccc(Br)cc3)C3(CCC(=O)CC3)NC2=O)c1	47.8	9.78	32.5	5.25
Cc1ccc(C)c(C2=C(OC(=O)Cc3ccc(C(F)(F)F)cc3)C3(CCC(=O)CC3)NC2=O)c1	98.6	60	85.3	49
Cc1ccc(C)c(C2=C(OC(=O)Cc3ccc([N+](=O)[O-])cc3)C3(CCC(=O)CC3)NC2=O)c1	92.2	32.3	73.8	16.3
CCOC(=O)OC1=C(c2cc(C)ccc2C)C(=O)NC12CCC(=O)CC2	93.5	45.9	62.3	30.4
CCCC(=O)OC1=C(c2cc(C)ccc2C)C(=O)NC12CCC(=O)CC2	98.7	37.3	54.7	19.7
Cc1ccc(C)c(C2=C(OC(=O)CC(C)(C)C)C3(CCC(=O)CC3)NC2=O)c1	62.1	21.6	26.1	8.76
C/C=C/C(=O)OC1=C(c2cc(C)ccc2C)C(=O)NC12CCC(=O)CC2	85.6	34.9	58.2	23.4
Cc1ccc(C)c(C2=C(OC(=O)c3ccccc3)C3(CCC(=O)CC3)NC2=O)c1	91.8	29.3	49.8	18.2
Cc1ccc(C)c(C2=C(OC(=O)c3ccccc3C)C3(CCC(=O)CC3)NC2=O)c1	25.5	6.27	59.4	17.3
Cc1ccc(C)c(C2=C(OC(=O)Cc3ccccc3)C3(CCC(=O)CC3)NC2=O)c1	95.6	62.8	66.8	38.9
Cc1ccc(CC(=O)OC2=C(c3cc(C)ccc3C)C(=O)NC23CCC(=O)CC3)cc1	73.5	48.4	70.8	21.8
CCC(C)(C)C(=O)OC1=C(c2ccc(Cl)cc2Cl)C(=O)OC12CCCCC2 [SPIRODICLOFEN]	60.3	19.4	70.6	36.7
Cc1cc(C)c(C2=C(OC(=O)CC(C)(C)C)C3(CCCC3)OC2=O)c(C)c1 [SPIROMESIFEN]	62.5	14.3	80.2	42.1
CCOC(=O)OC1=C(c2cc(C)ccc2C)C(=O)N[C@]12CC[C@@H](OC)CC2 [SPIROTETRAMAT]	100	96.8	75	26.3
